ChEMBL document CHEMBL3525957, “Stereospecific metabolism of itraconazole by CYP3A4: dioxolane ring scission of azole antifungals” (Drug Metab Dispos, 2012)

Columns and labels:
Cytochrome P450 3A4 [1] = target: T1, Cytochrome P450 3A4 (Homo sapiens, UniProt P08684); experiment: Drug metabolism of the compound assessed as CYP3A4 (unknown origin)-mediated 1-(2,4-dichlorophenyl)-2-(1H-1,2,4-triazol-1-yl)ethanone formation by LC/MS/MS analysis; assay type: ADME
Outline: (§1)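 kcat for M2 formation: trans isomers at 500 nM with CYP3A4 Supersomes (1 pmol) in KPi buffer. 5-min preincubation at 37°C, then NADPH (1 mM final) and 1-min reaction. M2 by LC-MS/MS, m/z 256.0>158.8, ITZ-d5 internal standard, standard curve 0.039–30 nM. kcat = product/time/pmol CYP3A4.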

Cytochrome P450 3A4 [2] = target: T1, Cytochrome P450 3A4; experiment: Drug metabolism of the compound assessed as CYP3A4 (unknown origin)-mediated 1-sec-butyl-4-(4-(4-(4-(3-hydroxy-2-oxopropoxy)phenyl)piperazin-1-yl)phenyl)-1H-1,2,4-triazol-5(4H)-one by LC/MS/MS analysis; assay type: ADME
Cytochrome P450 3A4 [3] = target: T1, Cytochrome P450 3A4; experiment: Drug metabolism of the compound assessed as CYP3A4 (unknown origin)-mediated 3-(4-(4-(4-(1-sec-butyl-5-oxo-1H-1,2,4-triazol-4(5H)-yl)phenyl)piperazin-1-yl)phenoxy)-2-hydroxypropanal by LC/MS/MS analysis; assay type: ADME
Cytochrome P450 3A4 [4] = target: T1, Cytochrome P450 3A4; experiment: Drug metabolism of the compound assessed as CYP3A4 (unknown origin) coexpressing P450 reductase and cytochrome-b5-mediated 1-sec-butyl-4-(4-(4-(4-(2,3-dihydroxypropoxy)phenyl)piperazin-1-yl)phenyl)-1H-1,2,4-triazol-5(4H)-one formation after 3 mins by LC/MS/MS analysis; assay type: ADME; conditions: 0.05 h
Cytochrome P450 3A4 [5] = target: T1, Cytochrome P450 3A4; experiment: Drug metabolism of the compound assessed as CYP3A4 (unknown origin) coexpressing P450 reductase and cytochrome-b5-mediated 3-(4-(4-(4-(1-sec-butyl-5-oxo-1H-1,2,4-triazol-4(5H)-yl)phenyl)piperazin-1-yl)phenoxy)-2-hydroxypropanal after 5 mins by LC/MS/MS analysis in presence of NADPH; assay type: ADME
Cytochrome P450 3A4 [6] = target: T1, Cytochrome P450 3A4; experiment: Drug metabolism of the compound assessed as purified CYP3A4 (unknown origin)-mediated 1-sec-butyl-4-(4-(4-(4-(3-hydroxy-2-oxopropoxy)phenyl)piperazin-1-yl)phenyl)-1H-1,2,4-triazol-5(4H)-one by LC/MS/MS analysis in presence of NADPH; assay type: ADME
Cytochrome P450 3A4 [7] = target: T1, Cytochrome P450 3A4; experiment: Drug metabolism of the compound assessed as purified CYP3A4 (unknown origin)-mediated 3-(4-(4-(4-(1-sec-butyl-5-oxo-1H-1,2,4-triazol-4(5H)-yl)phenyl)piperazin-1-yl)phenoxy)-2-hydroxypropanal by LC/MS/MS analysis in presence of NADPH; assay type: ADME
Cytochrome P450 3A4 [8] = target: T1, Cytochrome P450 3A4; experiment: Drug metabolism of the compound assessed as reconstituted CYP3A4 (unknown origin)-mediated 1-(2,4-dichlorophenyl)-2-(1H-1,2,4-triazol-1-yl)ethanone formation at 500 nM after 5 mins by LC/MS analysis in presence of NADPH; assay type: ADME; conditions: 0.5 µM
Cytochrome P450 3A4 [9] = target: T1, Cytochrome P450 3A4; experiment: Drug metabolism of the compound assessed as CYP3A4 (unknown origin) coexpressing P450 reductase and cytochrome-b5-mediated 1-(2,4-dichlorophenyl)-2-(1H-1,2,4-triazol-1-yl)ethanone formation at 500 nM after 5 mins by LC/MS analysis in presence of NADPH; assay type: ADME; conditions: 0.5 µM
Cytochrome P450 3A4 [10] = target: T1, Cytochrome P450 3A4; experiment: Drug metabolism of the compound assessed as CYP3A4 (unknown origin) coexpressing P450 reductase and cytochrome-b5-mediated 1-sec-butyl-4-(4-(4-(4-(3-hydroxy-2-oxopropoxy)phenyl)piperazin-1-yl)phenyl)-1H-1,2,4-triazol-5(4H)-one after 5 mins by LC/MS/MS analysis in presence of NADPH; assay type: ADME
Cytochrome P450 3A4 [11] = target: T1, Cytochrome P450 3A4; experiment: Drug level of the compound assessed as CYP3A4 (unknown origin)-mediated metabolite formation treated with 3'-OH-ITZ by LC/MS/MS analysis; assay type: ADME
Outline: (§2)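 Substrate incubated with CYP3A4 Supersomes (100 pmol) in KPi buffer at 37°C for 1 h, with and without NADPH, plus a no-enzyme control. Products by LC/Q-TOF MS, positive ESI, m/z 100–1500, cone 35 V, low-energy (6 eV) and ramped high-energy modes.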

Cytochrome P450 3A4 [12] = target: T1, Cytochrome P450 3A4; experiment: Binding affinity to purified CYP3A4 (unknown origin) coexpressing P450 reductase and cytochrome-b5 by UV-Vis spectrophotometry; assay type: ADME; conditions: read-out: Ks
Cytochrome P450 3A4 [13] = target: T1, Cytochrome P450 3A4; experiment: Drug metabolism of the compound assessed as CYP3A4 (unknown origin) coexpressing P450 reductase and cytochrome-b5-mediated 1-(2,4-dichlorophenyl)-2-(1H-1,2,4-triazol-1-yl)ethanone formation by LC/MS/MS analysis; assay type: ADME; outline: as §1
[14] = Drug metabolism in human assessed as 1-(2,4-dichlorophenyl)-2-(1H-1,2,4-triazol-1-yl)ethanone level in urine at 400 mg, po measured on day 4 by MS/MS analysis; assay type: ADME, organism-based; conditions: in vivo
Outline: (§3)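 Six subjects (5 male, 1 female) received itraconazole 400 mg orally. Urine collected 24 h before dosing, 0–12 and 12–24 h after, then 24–48, 72–96 and 120–144 h, with volume recorded. 5 ml urine extracted with ethyl acetate. M2 measured by MS/MS at transition m/z 256>158.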

[15] = Drug metabolism in human assessed as 1-(2,4-dichlorophenyl)-2-(1H-1,2,4-triazol-1-yl)ethanone level in urine at 400 mg, po after 24 hrs by MS/MS analysis; assay type: ADME, organism-based; conditions: in vivo; outline: as §3
Cytochrome P450 3A4 [16] = target: T1, Cytochrome P450 3A4; experiment: Drug level of the compound assessed as CYP3A4 (unknown origin)-mediated metabolite formation treated with N-desalkyl-ITZ by LC/MS/MS analysis; assay type: ADME; outline: as §2
Cytochrome P450 3A4 [17] = target: T1, Cytochrome P450 3A4; experiment: Inhibition of CYP3A4 in human liver microsomes using midazolam as substrates after 5 mins by LC/MS analysis in presence of NADPH; assay type: ADME
Outline: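 Pooled HLM (0.025 mg/ml, CYP3A5*3/*3) with midazolam 1 μM in KPi. Inhibitor range 5–1000 nM for trans isomers. 5-min preincubation at 37°C, then NADPH 1 mM final, run for 2 min. Stopped with ethyl acetate, d4-1'-OH-MDZ added as internal standard. IC50 from fit of remaining-activity equation.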

CYP3A4 = CYP3A4 (Homo sapiens, UniProt P08684); experiment: Inhibition of CYP3A4 in human liver microsomes using midazolam as substrates at 15 uM after 5 mins by LC/MS analysis in presence of NADPH; assay type: ADME; conditions: probe midazolam
Chain of CYP3A4 (P08684 whole entry): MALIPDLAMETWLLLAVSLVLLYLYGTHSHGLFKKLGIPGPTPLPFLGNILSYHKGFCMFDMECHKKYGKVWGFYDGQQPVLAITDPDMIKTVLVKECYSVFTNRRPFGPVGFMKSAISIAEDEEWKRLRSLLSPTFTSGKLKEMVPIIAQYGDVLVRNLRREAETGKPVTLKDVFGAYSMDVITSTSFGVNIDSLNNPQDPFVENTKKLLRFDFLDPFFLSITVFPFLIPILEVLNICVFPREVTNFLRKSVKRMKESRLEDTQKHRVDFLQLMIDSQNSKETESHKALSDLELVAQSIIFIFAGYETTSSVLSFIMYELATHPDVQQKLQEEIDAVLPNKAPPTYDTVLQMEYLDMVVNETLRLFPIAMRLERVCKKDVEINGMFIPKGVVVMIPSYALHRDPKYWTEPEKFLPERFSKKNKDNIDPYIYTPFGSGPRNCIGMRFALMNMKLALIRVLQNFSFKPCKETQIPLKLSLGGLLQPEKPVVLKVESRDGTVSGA

[18] = Drug metabolism in human assessed as 1-(2,4-dichlorophenyl)-2-(1H-1,2,4-triazol-1-yl)ethanone level in urine at 400 mg, po measured on day 7 by MS/MS analysis; assay type: ADME, organism-based; conditions: in vivo; outline: as §3
Cytochrome P450 3A4 [19] = target: T1, Cytochrome P450 3A4; experiment: Drug metabolism of the compound assessed as CYP3A4 (unknown origin) coexpressing P450 reductase and cytochrome-b5-mediated 1-sec-butyl-4-(4-(4-(4-(2,3-dihydroxypropoxy)phenyl)piperazin-1-yl)phenyl)-1H-1,2,4-triazol-5(4H)-one formation after 1 hr by LC/MS/MS analysis; assay type: ADME
Cytochrome P450 3A4 [20] = target: T1, Cytochrome P450 3A4; experiment: Drug level of the compound assessed as CYP3A4 (unknown origin)-mediated metabolite formation treated with keto-ITZ by LC/MS/MS analysis; assay type: ADME; outline: as §2
Cytochrome P450 3A4 [21] = target: T1, Cytochrome P450 3A4; experiment: Drug level of the compound assessed as CYP3A4 (unknown origin)-mediated metabolite formation treated with cis-ITZ by LC/MS/MS analysis; assay type: ADME; outline: as §2
Cytochrome P450 3A4 [22] = target: T1, Cytochrome P450 3A4; experiment: Drug level of the compound assessed as CYP3A4 (unknown origin) coexpressing P450 reductase and cytochrome-b5-mediated metabolite formation treated with trans-ITZ by LC/MS/MS analysis; assay type: ADME
[23] = Drug metabolism in human assessed as 1-(2,4-dichlorophenyl)-2-(1H-1,2,4-triazol-1-yl)ethanone level in urine at 400 mg, po measured on day 2 by MS/MS analysis; assay type: ADME, organism-based; conditions: in vivo; outline: as §3
Cytochrome P450 3A4 [24] = target: T1, Cytochrome P450 3A4; experiment: Drug level of the compound assessed as CYP3A4 (unknown origin) coexpressing P450 reductase and cytochrome-b5-mediated metabolite formation treated with trans-(2S,4S,2'S)-ITZ by LC/MS/MS analysis; assay type: ADME
Cytochrome P450 3A4 [25] = target: T1, Cytochrome P450 3A4; experiment: Drug level of the compound assessed as purified CYP3A4 (unknown origin)-mediated metabolite formation treated with trans-(2S,4S,2'S)-ITZ by LC/MS/MS analysis; assay type: ADME

T1 sequence (P08684 whole entry): as above

SMILES: CC[C@H](C)n1ncn(-c2ccc(N3CCN(c4ccc(OC[C@@H]5CO[C@@](Cn6cncn6)(c6ccc(Cl)cc6Cl)O5)cc4)CC3)cc2)c1=O
- Drug metabolism (Cytochrome P450 3A4 [1]): metabolite_detected
- Drug metabolism (Cytochrome P450 3A4 [2]): metabolite_detected
- Drug metabolism (Cytochrome P450 3A4 [3]): metabolite_detected

SMILES: CC[C@H](C)n1ncn(-c2ccc(N3CCN(c4ccc(OC[C@H]5CO[C@](Cn6cncn6)(c6ccc(Cl)cc6Cl)O5)cc4)CC3)cc2)c1=O
- Drug metabolism (Cytochrome P450 3A4 [1]): metabolite_detected
- Drug metabolism (Cytochrome P450 3A4 [2]): metabolite_detected
- Drug metabolism (Cytochrome P450 3A4 [3]): metabolite_detected

SMILES: CC[C@@H](C)n1ncn(-c2ccc(N3CCN(c4ccc(OC[C@H]5CO[C@](Cn6cncn6)(c6ccc(Cl)cc6Cl)O5)cc4)CC3)cc2)c1=O
- Drug metabolism (Cytochrome P450 3A4 [1]): metabolite_detected
- Drug metabolism (Cytochrome P450 3A4 [2]): metabolite_detected
- Drug metabolism (Cytochrome P450 3A4 [3]): metabolite_detected

SMILES: CC[C@H](C)n1ncn(-c2ccc(N3CCN(c4ccc(OC[C@H]5CO[C@@](Cn6cncn6)(c6ccc(Cl)cc6Cl)O5)cc4)CC3)cc2)c1=O
- Drug metabolism (Cytochrome P450 3A4 [4]): metabolite_detected
- Drug metabolism (Cytochrome P450 3A4 [5]): metabolite_detected
- Drug metabolism (Cytochrome P450 3A4 [6]): metabolite_detected
- Drug metabolism (Cytochrome P450 3A4 [7]): metabolite_detected
- Kcat (Cytochrome P450 3A4 [8]): 0.0042 s⁻¹
- Kcat (Cytochrome P450 3A4 [9]): 0.0198 s⁻¹
- Drug metabolism (Cytochrome P450 3A4 [10]): metabolite_detected

SMILES: CC[C@@H](C)n1ncn(-c2ccc(N3CCN(c4ccc(OC[C@H]5CO[C@@](Cn6cncn6)(c6ccc(Cl)cc6Cl)O5)cc4)CC3)cc2)c1=O
- Kcat (Cytochrome P450 3A4 [8]): 0.0041 s⁻¹
- Kcat (Cytochrome P450 3A4 [9]): 0.0183 s⁻¹

SMILES: CC[C@H](C)n1ncn(-c2ccc(N3CCN(c4ccc(OC[C@@H]5CO[C@](Cn6cncn6)(c6ccc(Cl)cc6Cl)O5)cc4)CC3)cc2)c1=O
- Kcat (Cytochrome P450 3A4 [8]): 0.0038 s⁻¹
- Kcat (Cytochrome P450 3A4 [9]): 0.0214 s⁻¹

SMILES: CC[C@@H](C)n1ncn(-c2ccc(N3CCN(c4ccc(OC[C@@H]5CO[C@](Cn6cncn6)(c6ccc(Cl)cc6Cl)O5)cc4)CC3)cc2)c1=O
- Kcat (Cytochrome P450 3A4 [8]): 0.0032 s⁻¹
- Kcat (Cytochrome P450 3A4 [9]): 0.0159 s⁻¹

SMILES: O=C(Cn1cncn1)c1ccc(Cl)cc1Cl
- Drug metabolism (Cytochrome P450 3A4 [11]): metabolite_detected
- Kd (Cytochrome P450 3A4 [12]): 12.8 µM
- Drug metabolism (Cytochrome P450 3A4 [13]): metabolite_detected
- Drug metabolism [14]: 319 ng
- Drug metabolism [15]: 1114 ng
- Drug metabolism (Cytochrome P450 3A4 [16]): metabolite_detected
- IC50 (Cytochrome P450 3A4 [17]): > 15 µM
- inhibition at 5 min, 15 µM (CYP3A4): < 50%
- Drug metabolism [18]: 87 ng
- Drug metabolism (Cytochrome P450 3A4 [19]): metabolite_detected
- Drug metabolism (Cytochrome P450 3A4 [20]): metabolite_detected
- Drug metabolism (Cytochrome P450 3A4 [21]): metabolite_detected
- Drug metabolism (Cytochrome P450 3A4 [22]): metabolite_detected
- Drug metabolism [23]: 429 ng

SMILES: CCC(C)n1ncn(-c2ccc(N3CCN(c4ccc(OCC(O)C=O)cc4)CC3)cc2)c1=O (centres undefined)
- Drug metabolism (Cytochrome P450 3A4 [24]): metabolite_detected
- Drug metabolism (Cytochrome P450 3A4 [25]): metabolite_detected
- Drug metabolism (Cytochrome P450 3A4 [21]): metabolite_detected

SMILES: CCC(C)n1ncn(-c2ccc(N3CCN(c4ccc(OCC(=O)CO)cc4)CC3)cc2)c1=O (centres undefined)
- Drug metabolism (Cytochrome P450 3A4 [24]): metabolite_detected
- Drug metabolism (Cytochrome P450 3A4 [25]): metabolite_detected
- Drug metabolism (Cytochrome P450 3A4 [21]): metabolite_detected

SMILES: CCC(C)n1ncn(-c2ccc(N3CCN(c4ccc(OCC(O)CO)cc4)CC3)cc2)c1=O (centres undefined)
- Drug metabolism (Cytochrome P450 3A4 [13]): metabolite_detected
- Drug metabolism (Cytochrome P450 3A4 [25]): metabolite_not_detected
- Drug metabolism (Cytochrome P450 3A4 [19]): metabolite_detected
- Drug metabolism (Cytochrome P450 3A4 [22]): metabolite_detected

SMILES: CC[C@@H](C)n1ncn(-c2ccc(N3CCN(c4ccc(OC[C@@H]5CO[C@@](Cn6cncn6)(c6ccc(Cl)cc6Cl)O5)cc4)CC3)cc2)c1=O
- Drug metabolism (Cytochrome P450 3A4 [1]): metabolite_detected
- Drug metabolism (Cytochrome P450 3A4 [2]): metabolite_detected
- Drug metabolism (Cytochrome P450 3A4 [3]): metabolite_detected
